According to ChEMBL document CHEMBL1135916, “Design, synthesis, and structure-activity relationship of pyridyl imidazolidinones: a novel class of potent and selective human enterovirus 71 inhibitors” (J Med Chem, 2002):
Where “and” joins values, the source holds several entries; their conditions need not be identical. Equal entries are not always repeated.

What was measured:
[1] = tested on: Enterovirus A71; assay: Inhibition concentration against EV-71; type: functional, organism-based
[2] = Selectivity index (RD/EV71) of the compound; type: functional
[3] = (§1) Cytotoxicity against human rhabdomyosarcoma (RD) cells; type: functional
In short: (§2)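 Test compound at various concentrations added to D551 (human normal skin fibroblast), WI38 (human normal lung fibroblast) or RD cells; incubated 96 h at 37 °C; cells harvested and viable cells counted by trypan blue staining. Triplicate, at least twice.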

[4] = Cytotoxicity against human normal skin fibroblast (D551) cells; type: cell-based; in short: as §2
[5] = Selectivity index (W138/EV71) of the compound; type: functional
[6] = Selectivity index (D551/EV71) of the compound; type: functional
[7] = Cytotoxicity against human normal skin fibroblast (W138) cells; type: cell-based; in short: as §2
[8] = as §1; type: functional; remark: listed apart in the source
[9] = D551 normal skin fibroblast cells
[10] = W138 normal skin fibroblast cells

| SMILES | IC50 ([1]; Enterovirus A) | CC50 ([8]; Homo sapiens, RD) | also measured |
| --- | --- | --- | --- |
| O=C1N(CCCCCOc2ccc(Br)cc2)CCN1c1ccncc1 | 0.5 µM | – | Selectivity index [2]: > 50; CC50 [3]: > 25 µM; CC50 [4, 9]: 50 µM; Selectivity index [5]: 130; Selectivity index [6]: 100; CC50 [7, 10]: 65 µM |
| O=C1N(CCCCCCOc2ccc(Br)cc2)CCN1c1cccnc1 | 2.07 µM | > 25 µM | – |
| O=C1N(CCCCCCOc2cccc(Br)c2)CCN1c1ccncc1 | > 25 µM | > 25 µM | – |
| O=C1N(CCCCCCOc2cccc3ccccc23)CCN1c1ccncc1 | > 6.25 µM | 6.25 µM | – |
| COc1ccc(-c2ccc(OCCCCCN3CCN(c4ccncc4)C3=O)cc2)cc1 | 0.34 µM | > 25 µM | Selectivity index [2]: > 74; CC50 [4, 9]: > 100 µM; Selectivity index [5]: > 294; Selectivity index [6]: > 294; CC50 [7, 10]: > 100 µM |
| O=C1N(CCCCCCOc2ccc(Br)cc2)CCN1c1ccnc(Cl)c1 | > 25 µM | > 25 µM | – |
| O=C1N(CCCCCCCOc2ccc(Br)cc2)CCN1c1ccncc1 | 0.56 µM | > 25 µM | – |
| O=C1N(CCCCCOc2ccc(-c3ccc(Cl)cc3)cc2)CCN1c1ccncc1 | – | – | CC50 [4]: 13 µM; CC50 [7]: 48 µM; CC50 [8]: 12.5 µM |
| N#Cc1ccc(OCCCCCCN2CCN(c3ccncc3)C2=O)cc1 | > 0.39 µM | 0.39 µM | – |
| O=C1N(CCCCCCOc2ccc(F)cc2)CCN1c1cccnc1 | 9.33 µM | > 25 µM | – |
| O=C1N(CCCCCCCOc2ccc(Cl)cc2)CCN1c1ccncc1 | 0.66 µM | > 25 µM | – |
| O=C1N(CCCCCCOc2ccc(Br)cc2)CCN1c1ccccc1 | 10.6 µM | > 25 µM | – |
| O=C1N(CCCCCCOc2ccc(C(F)(F)F)cc2)CCN1c1cccnc1 | 2.1 µM | > 25 µM | – |
| Cc1ccc(OCCCCCCN2CCN(c3cccnc3)C2=O)cc1 | > 25 µM | > 25 µM | – |
| O=C1N(CCCCCOc2ccc(-c3ccc([N+](=O)[O-])cc3)cc2)CCN1c1ccncc1 [listing 1 of 3 here] | 0.59 µM | > 25 µM | CC50 [4, 9]: > 100 µM; CC50 [7, 10]: > 100 µM |
| O=C1N(CCCCCCOc2ccc(Cl)cc2)CCN1c1ccccc1 | 10.8 µM | > 25 µM | – |
| CSc1ccc(OCCCCCCN2CCN(c3ccnc(Cl)c3)C2=O)cc1 | > 25 µM | > 25 µM | – |
| O=C1N(CCCCCOc2ccc(Cl)cc2)CCN1c1ccncc1 | 1.35 µM | – | CC50 [3]: > 25 µM |
| CN(C)c1cccc(OCCCCCCN2CCN(c3ccncc3)C2=O)c1 | > 25 µM | > 25 µM | – |
| O=C1N(CCCCCOc2ccc(Cl)cc2)CCN1c1cccnc1 | 4.65 µM | > 25 µM | – |
| Cc1ccc(OCCCCCCN2CCN(c3ccncc3)C2=O)cc1 | 6.36 µM | > 25 µM | – |
| N#Cc1ccc(-c2ccc(OCCCCCN3CCN(c4ccncc4)C3=O)cc2)cc1 | 2.66 µM | > 25 µM | – |
| CC(C)(C)c1ccc(OCCCCCCN2CCN(c3cccnc3)C2=O)cc1 | > 25 µM | > 25 µM | – |
| O=C1N(CCCCCOc2ccc(-c3ccc([N+](=O)[O-])cc3)cc2)CCN1c1ccncc1 [listing 2 of 3 here] | – | – | IC50 [1]: 0.33 µM; CC50 [4]: 66 µM; CC50 [7]: 70 µM |
| O=C1N(CCCCCOc2ccc(-c3ccc([N+](=O)[O-])cc3)cc2)CCN1c1ccncc1 [listing 3 of 3 here] | – | – | Selectivity index [2]: > 76; Selectivity index [5]: > 169 and 212; Selectivity index [6]: > 169 and 200 |
| O=C1N(CCCCCCOc2c(Cl)cccc2Cl)CCN1c1ccncc1 | > 25 µM | > 25 µM | – |
